The record followed here is ChEMBL document CHEMBL5149989, “Interplay among Conformation, Intramolecular Hydrogen Bonds, and Chameleonicity in the Membrane Permeability and Cyclophilin A Binding of Macrocyclic Peptide Cyclosporin O Derivatives” (J Med Chem, 2021).

Non-standard residues stand in square brackets, D forms with d. Residues, ends and D or L forms follow the SMILES beside them. NMeL = CN[C@@H](CC(C)C)C(=O)O; NMeV = CN[C@H](C(=O)O)C(C)C; Nva = CCC[C@H](N)C(=O)O; Sar = CNCC(=O)O

Data set [1] can be described thus: Permeability in PBS buffer measured after 18 hrs by PAMPA based LC-MS analysis. The class given is ADME. The settings on record: read-out: permeability. On the technique in general: In PAMPA a lipid-coated filter parts donor from acceptor wells.
Data set [2] deals with Peptidyl-prolyl cis-trans isomerase A (Homo sapiens, UniProt P62937). The data set is described as follows: Binding affinity to CypA (unknown origin) assessed as inhibition constant by isomer specific proteolysis assay.
Sequence of Peptidyl-prolyl cis-trans isomerase A (P62937 whole entry): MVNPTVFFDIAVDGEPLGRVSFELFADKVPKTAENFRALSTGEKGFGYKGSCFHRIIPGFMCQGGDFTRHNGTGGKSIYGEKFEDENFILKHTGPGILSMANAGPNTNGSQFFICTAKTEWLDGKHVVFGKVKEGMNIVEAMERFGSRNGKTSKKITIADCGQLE
Data set [3] in a line: Permeability across apical to basal side in human Caco-2 cells assessed as drug recovery preincubated with verapamil for 30 mins followed by compound addition measured at 0.5 to 2 hrs by LC-MS analysis relative to control. It is filed as ADME, cell-based. The following applies: for recovery: Caco-2, with verapamil (concentration not stated), time 1-2.5 hrs, read-out: Drug recovery. Background: Passage across Caco-2 layers is used to estimate intestinal permeability.

The nature of data set [4]: Permeability across basal to apical side in human Caco-2 cells assessed as drug recovery measured at 0.5 to 2 hrs by LC-MS analysis relative to control. The following applies: time 0.5-2 hrs, read-out: Drug recovery. It is filed as ADME, cell-based.
Data set [5] is described as follows: Permeability across basal to apical side in human Caco-2 cells measured at 0.5 to 2 hrs by LC-MS analysis. The class given is ADME, cell-based. The settings on record: time 0.5-2 hrs, read-out: permeability.
The nature of data set [6]: Permeability across apical to basal side in human Caco-2 cells measured at 0.5 to 2 hrs by LC-MS analysis. It is filed as ADME, cell-based. The settings on record: time 0.5-2 hrs; for Papp A→B: read-out: permeability.
A short description of data set [7]: Permeability across apical to basal side in human Caco-2 cells assessed as drug recovery measured at 0.5 to 2 hrs by LC-MS analysis relative to control. It is filed as ADME, cell-based. The following applies: time 0.5-2 hrs, read-out: Drug recovery.
Data set [8] is described as follows: Effective permeability in PBS buffer assessed as mass retention measured after 18 hrs by PAMPA based LC-MS analysis. The class given is ADME.
The nature of data set [9]: Permeability across apical to basal side in human Caco-2 cells preincubated with verapamil for 30 mins followed by compound addition measured at 0.5 to 2 hrs by LC-MS analysis. The class given is ADME, cell-based. The following applies: Caco-2, with verapamil (concentration not stated), time 0.5-2 hrs, read-out: permeability.
A short description of data set [10]: Clearance in ICR mouse at 20 mg/kg, po measured after 0.25 to 24 hrs by LC-MS/MS analysis. The class given is ADME, organism-based. The settings on record: in vivo, time 0.25-24 hrs. The method in brief: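 Male ICR mice (9 weeks, 33−37 g) given 20 mg/kg (10 mL/kg) by oral gavage. Plasma obtained by centrifugation at 4 °C, protein-precipitated with 4 volumes acetonitrile, and analysed by LC-MS/MS.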

Data set [11] can be described thus: Apparent volume of distribution in ICR mouse at 20 mg/kg, po measured after 0.25 to 24 hrs by LC-MS/MS analysis. The settings on record: in vivo, time 0.25-24 hrs. It is filed as ADME, organism-based.
Data set [12] in a line: Half life in ICR mouse at 20 mg/kg, po measured after 0.25 to 24 hrs by LC-MS/MS analysis. It is filed as ADME, organism-based. The settings on record: in vivo, time 0.25-24 hrs.
Data set [13] can be described thus: Cmax in ICR mouse at 20 mg/kg, po measured after 0.25 to 24 hrs by LC-MS/MS analysis. The following applies: in vivo. More on the design: time upper 24 hrs, time lower 0.25 hrs, dose 20 mg/kg, route po. The class given is ADME, organism-based.
Data set [14] can be described thus: Tmax in ICR mouse at 20 mg/kg, po measured after 0.25 to 24 hrs by LC-MS/MS analysis. The class given is ADME, organism-based. The settings on record: in vivo, time 0.25-24 hrs.
Data set [15] can be described thus: AUCinfinity in ICR mouse at 20 mg/kg, po measured after 0.25 to 24 hrs by LC-MS/MS analysis. It is filed as ADME, organism-based. Also on record: dose 20 mg/kg, time upper 24 hrs, time lower 0.25 hrs, route po. The settings on record: in vivo.
A short description of data set [16]: Half life in ICR mouse at 5 mg/kg, iv measured after 0.08 to 24 hrs by LC-MS/MS analysis. The settings on record: in vivo.
Data set [17] is described as follows: Oral bioavailability in ICR mouse at 20 mg/kg measured after 0.25 to 24 hrs by LC-MS/MS analysis. The class given is ADME, organism-based. The settings on record: in vivo, time 0.25-24 hrs. The method in brief:
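Male ICR mice received 5 mg/kg iv via tail vein or 20 mg/kg po by gavage. Plasma was sampled serially up to 24 h via the saphenous vein, acetonitrile-precipitated and quantified by LC-MS/MS. F was derived from the po and iv AUC∞ values.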

Data set [18] can be described thus: Ratio of drug level in brain to plasma in ICR mouse plasma at 1 uM preincubated for 10 mins followed by compound addition measured after 60 mins by LC-MS/MS analysis. It is filed as ADME, cell-free. The settings on record: read-out: BPR.
The nature of data set [19]: Volume of distribution at steady state in ICR mouse at 5 mg/kg, iv measured after 0.08 to 24 hrs by LC-MS/MS analysis. The following applies: in vivo, read-out: Vdss.
Data set [20] can be described thus: AUCinfinity in ICR mouse at 5 mg/kg, iv measured after 0.08 to 24 hrs by LC-MS/MS analysis. The settings on record: in vivo.
The nature of data set [21]: Potency index, ratio of cyclosporin A BPR to test compound BPR for drug level in ICR mouse at 1 uM. The class given is ADME. The settings on record: in vivo.

For orientation: Ki means the dissociation constant of the complex between target and ligand, obtained from inhibition or displacement. With `CCC[C@@H]1NC(=O)[C@H](CC(C)C)N(C)C(=O)[C@H](CC(C)C)N(C)C(=O)[C@H](CC(C)C)N(C)C(=O)[C@H](CC(C)C)N(C)C(=O)[C@@H](C)NC(=O)[C@H](C)NC(=O)[C@H](CC(C)C)N(C)C(=O)[C@H](C(C)C)NC(=O)[C@H](CC(C)C)N(C)C(=O)CN(C)C1=O`, the Papp at 18 h in data set [1] came to 0.6 nm/s. Also, the Ki in data set [2] was > 20 µM. For the same compound, the recovery in data set [3] stood at 107%; in [4], 65%; in data set [7], 66%. In [5], the Papp B→A was 6.1 nm/s. Besides, the Papp A→B is 0.7 nm/s in [6] and 3.4 nm/s in [9]. For the same compound, the Activity in [8] is reported as 74%.

`CCC[C@@H]1NC(=O)[C@H](CC(C)C)N(C)C(=O)[C@H](C(C)C)N(C)C(=O)[C@H](CC(C)C)N(C)C(=O)[C@H](CC(C)C)N(C)C(=O)[C@@H](C)NC(=O)[C@H](CCC(N)=O)NC(=O)[C@H](CC(C)C)N(C)C(=O)[C@H](C(C)C)NC(=O)[C@H](CC(C)C)N(C)C(=O)CN(C)C1=O`: the Papp at 18 h in data set [1] was < 0.04 nm/s. The Ki in data set [2] was 3 µM. Moreover, the recovery was 112% in data set [3], 88% in [4] and 76% in data set [7]. In addition, the Papp B→A in [5] is 51.7 nm/s. Besides, the Papp A→B came to 0.5 nm/s in data set [6] and 0.7 nm/s in data set [9]. The Activity in [8] is given as 60%.

The term CL/F denotes the apparent clearance, not corrected for the fraction that reaches the circulation. For orientation: half-life means the time in which the quantity being followed falls by half. Low readings indicate rapid decline, high ones slow decline. A word on the Cmax: it is the maximum level reached in the sampled fluid or tissue. The Tmax is the time at which the peak concentration occurs. For orientation: AUC means concentration integrated over time. As for `CCC[C@@H]1NC(=O)[C@H](CC(C)C)N(C)C(=O)[C@H](C(C)C)N(C)C(=O)[C@H](CC(C)C)N(C)C(=O)[C@H](CC(C)C)N(C)C(=O)[C@@H](C)NC(=O)[C@H](C)NC(=O)[C@H](CC(C)C)N(C)C(=O)[C@H](C(C)C)NC(=O)[C@H](CC(C)C)N(C)C(=O)CN(C)C1=O` (cyclo(A[dA][NMeL][NMeL][NMeV][NMeL][Nva][Sar][NMeL]V[NMeL])), the CL/F in [10] came to 4.92 L/h/kg. In addition, in data set [11], the Vz is 22.2 L/kg. For the same compound, the half-life was 3.1 h in data set [12] and 4.8 h in [16]. For the same compound, in data set [1], the Papp at 18 h was 2.9 nm/s. In addition, in [2], the Ki is 2.3 µM. The compound also returned a Cmax in data set [13] of 1.6 µg/mL. The Drug recovery in [3] (caco-2, time 1-2.5 hrs) turned out to be 123%. In [14], the time to peak (Tmax) is 0.8 h. The recovery in data set [4] and in [7] was 82% in each case. Besides, the AUC in data set [15] is 4.08 µg·h/mL; in data set [20] it was 8.5 µg·h/mL. In [5], the Papp B→A was found to be 28.8 nm/s. The permeability in data set [6] is reported as 0.29 10^-6 cm/s. This compound also showed a F in data set [17] of 12%. Further, the Kp at 1 h, 1 µM in data set [18] came out at 0.62. In addition, the Vd in [19] came out at 4 L/kg. Further, the Activity in data set [8] is listed as 84%. The Ratio in data set [21] is given as 5. Moreover, the Papp A→B in data set [9] is 6.9 nm/s.

`CCC[C@@H]1NC(=O)[C@H](CC(C)C)N(C)C(=O)[C@H](CC(C)C)N(C)C(=O)[C@H](CC(C)C)N(C)C(=O)[C@H](CC(C)C)N(C)C(=O)[C@@H](C)NC(=O)[C@H](CCC(N)=O)NC(=O)[C@H](CC(C)C)N(C)C(=O)[C@H](C(C)C)NC(=O)[C@H](CC(C)C)N(C)C(=O)CN(C)C1=O` (cyclo([NMeL][NMeL][NMeL][NMeL][Nva][Sar][NMeL]V[NMeL]Q[dA])): the Papp at 18 h in data set [1] is < 0.09 nm/s. Besides, the Ki in data set [2] is > 20 µM. The recovery in data set [3] was determined as 110%; in data set [4], 87%; in [7], 89%. Also, the Papp B→A in [5] amounted to 86 nm/s. Further, the Papp A→B was 1.2 nm/s in data set [6] and 1.8 nm/s in [9]. For the same compound, the Activity in data set [8] came out at 75%.

Regarding `CC(C)NCC(O)COc1ccc(CC(N)=O)cc1` (configuration not stated) [ATENOLOL], the recovery in [3] came out at 78%; in data set [4], 85%; in [7], 88%.

Turning to `CC(C)NCC(O)COc1cccc2ccccc12` (configuration not stated) [PROPRANOLOL], the Papp A→B in [6] stood at 200 nm/s.
